Read-outs that look alike come from different tables or passages of the source. Blank lines part the entries; values can stand above or below the molecule they belong to.
Experiments:
recombinant Top1 [1] = target: T1, recombinant Top1 (Homo sapiens, UniProt P11387); experiment: Top1-mediated DNA cleavage assay; assay type: biochemical; settings: for Top1 Cleavage: score relative to 1 μM camptothecin (1), tested at 0.1, 1, 10, 100 μM
T1 sequence (P11387 1-765): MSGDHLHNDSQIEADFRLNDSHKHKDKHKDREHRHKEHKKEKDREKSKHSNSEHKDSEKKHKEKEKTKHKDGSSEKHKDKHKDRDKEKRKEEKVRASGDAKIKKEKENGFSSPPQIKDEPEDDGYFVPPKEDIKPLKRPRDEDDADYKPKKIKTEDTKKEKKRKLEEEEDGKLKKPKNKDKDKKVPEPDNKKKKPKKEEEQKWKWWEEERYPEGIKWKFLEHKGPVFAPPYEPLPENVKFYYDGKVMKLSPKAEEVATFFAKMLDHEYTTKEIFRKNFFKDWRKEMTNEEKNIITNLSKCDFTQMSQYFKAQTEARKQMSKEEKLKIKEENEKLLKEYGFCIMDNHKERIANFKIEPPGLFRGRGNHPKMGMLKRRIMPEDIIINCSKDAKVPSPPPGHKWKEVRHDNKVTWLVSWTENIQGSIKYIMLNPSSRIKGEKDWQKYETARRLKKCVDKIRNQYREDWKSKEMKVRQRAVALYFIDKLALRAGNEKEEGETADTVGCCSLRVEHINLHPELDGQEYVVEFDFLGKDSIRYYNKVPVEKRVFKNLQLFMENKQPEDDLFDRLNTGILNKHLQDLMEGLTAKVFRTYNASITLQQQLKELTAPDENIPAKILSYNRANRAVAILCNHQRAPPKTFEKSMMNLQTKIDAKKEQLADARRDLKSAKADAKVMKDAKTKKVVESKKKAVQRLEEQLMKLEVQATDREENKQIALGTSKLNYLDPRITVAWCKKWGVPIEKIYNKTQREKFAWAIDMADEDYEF

[2] = test system: all 60 cell lines (NCI-60 human tumor cell line screen); experiment: NCI-60 GI50 mean graph midpoint; assay type: cell-based; settings: read-out: Cytotoxicity (GI50, μM) MGM
In short: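 Compounds were first screened at a single 10 μM dose across NCI-60 lines. Those with low enough averaged growth percent advanced to a five-concentration assay (10⁻⁸–10⁻⁴ M). […] Values beyond the range were recorded as the minimum or maximum tested concentration. MGM is the average GI50 over all 60 lines.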

recombinant Top1 [3] = target: T1, recombinant Top1; set-up: key to the marks not given beside the values; settings: score relative to 1 μM camptothecin (1); cited from earlier work
Melanoma UACC-62 = settings: read-out: Cytotoxicity (GI50, μM) Melanoma UACC-62; NCI-60; cited from earlier work
Prostate DU-145 = settings: read-out: Cytotoxicity (GI50, μM) Prostate DU-145; NCI-60; cited from earlier work
[4] = cited from earlier work
Renal SN12C = settings: read-out: Cytotoxicity (GI50, μM) Renal SN12C; NCI-60; cited from earlier work
Colon HCT-116 = settings: read-out: Cytotoxicity (GI50, μM) Colon HCT-116; NCI-60; cited from earlier work
Ovarian OVCAR-3 = settings: read-out: Cytotoxicity (GI50, μM) Ovarian OVCAR-3; NCI-60; cited from earlier work
Lung HOP-62 = settings: read-out: Cytotoxicity (GI50, μM) Lung HOP-62; NCI-60; cited from earlier work
CNS SF-539 = settings: read-out: Cytotoxicity (GI50, μM) CNS SF-539; NCI-60; cited from earlier work

SMILES: O=C1c2cc3c(cc2-c2c1c1ccc(Cl)cc1c(=O)n2C[C@H](O)CO)OCO3 [Compound 22, (S)-3-Chloro-6-(2,3-dihydroxypropyl)-8,9-methylenedioxy-5H-indeno[1,2-c]isoquinoline-5,11(6H)-dione]
- Top1 Cleavage (recombinant Top1 [1]): ++ (++, between 50 and 75% activity)

SMILES: COc1cc2c3c(n(CCCNCCO)c(=O)c2cc1OC)-c1cc2c(cc1C3=O)OCO2 [Compound 6, MJ-III-65]
- Top1 Cleavage (recombinant Top1 [3]): ++++
- GI50 (Melanoma UACC-62): 0.03 µM
- GI50 (Prostate DU-145): 0.02 µM

SMILES: COc1cc2c3c(n(CCCn4ccnc4)c(=O)c2cc1OC)-c1cc2c(cc1C3=O)OCO2 [Compound 5, indimitecan]
- Metabolism in the presence of human liver microsomes [4]: oxidative demethylation of the 2-methoxy group
- GI50 (Renal SN12C): < 0.01 µM
- GI50 (Colon HCT-116): < 0.01 µM
- GI50 (Ovarian OVCAR-3): 0.085 µM
- Top1 Cleavage (recombinant Top1 [3]): ++++
- GI50 (Melanoma UACC-62): < 0.01 µM
- GI50 (Prostate DU-145): < 0.01 µM
- GI50 (Lung HOP-62): < 0.01 µM
- GI50 (CNS SF-539): 0.037 µM

SMILES: COc1cc2c3c(n(CCCN4CCOCC4)c(=O)c2cc1OC)-c1cc2c(cc1C3=O)OCO2 [Compound 4, indotecan]
- GI50 (Renal SN12C): 0.813 µM
- GI50 (Colon HCT-116): 1.15 µM
- GI50 (Ovarian OVCAR-3): 74.1 µM
- Top1 Cleavage (recombinant Top1 [3]): ++++
- GI50 (Melanoma UACC-62): 0.03 µM
- GI50 (Prostate DU-145): 0.155 µM
- GI50 (Lung HOP-62): 1.78 µM
- GI50 (CNS SF-539): 0.04 µM

SMILES: O=C1c2cc3c(cc2-c2c1c1ccc(F)cc1c(=O)n2C[C@H](O)[C@@H](O)[C@H](O)CO)OCO3 [Compound 23, (2′S,3′R,4′R)-3-Fluoro-5,6-dihydro-6-(2′,3′,4′,5′-tetrahydroxypentyl)-8,9-methylenedioxy-5,11-dioxo-11H-indeno[1,2-c]isoquinoline]
- Top1 Cleavage (recombinant Top1 [1]): ++ (++, between 50 and 75% activity)

SMILES: O=C1c2cc3c(cc2-c2c1c1ccc(F)cc1c(=O)n2C[C@H](O)CO)OCO3 [Compound 21, (S)-3-Fluoro-6-(2,3-dihydroxypropyl)-8,9-methylenedioxy-5H-indeno[1,2-c]isoquinoline-5,11(6H)-dione]
- Top1 Cleavage (recombinant Top1 [1]): ++++

Now from value to molecule, other results behind:

- Top1 Cleavage (recombinant Top1 [1]): ++ (++, between 50 and 75% activity)
SMILES: O=C1c2cc3c(cc2-c2c1c1cc(F)c(F)cc1c(=O)n2C[C@H](O)CO)OCO3 [Compound 37, (S)-2,3-Difluoro-6-(2,3-dihydroxypropyl)-8,9-methylenedioxy-5,11-dioxo-11H-indeno[1,2-c]isoquinoline]

- Top1 Cleavage (recombinant Top1 [1]): + (+, between 20 and 50% activity)
SMILES: O=C1c2cc3c(cc2-c2c1c1cc(Cl)c(Cl)cc1c(=O)n2CCCn1ccnc1)OCO3 [Compound 46, 2,3-Dichloro-6-(3-(1H-imidazol-1-yl)propyl)-8,9-methylenedioxy-5,11-dioxo-11H-indeno[1,2-c]isoquinoline]

- Top1 Cleavage (recombinant Top1 [1]): + (+, between 20 and 50% activity)
SMILES: O=C1c2cc3c(cc2-c2c1c1cc(F)c(F)cc1c(=O)n2CCCn1ccnc1)OCO3 [Compound 38, 2,3-Difluoro-6-(3-(1H-imidazol-1-yl)propyl)-8,9-methylenedioxy-5,11-dioxo-11H-indeno[1,2-c]isoquinoline]
- GI50 [2]: 0.03 µM

- Top1 Cleavage (recombinant Top1 [1]): ++ (++, between 50 and 75% activity)
SMILES: O=C1c2cc3c(cc2-c2c1c1ccc(Cl)cc1c(=O)n2CCCn1ccnc1)OCO3 [Compound 26, 3-Chloro-6-(3-(1H-imidazol-1-yl)propyl)-8,9-methylenedioxy-5,11-dioxo-11H-indeno[1,2-c]isoquinoline]

- Top1 Cleavage (recombinant Top1 [1]): + (+, between 20 and 50% activity)
SMILES: O=C(O)C(F)(F)F.O=C1c2cc3c(cc2-c2c1c1ccc(F)cc1c(=O)n2CCCN1CCOCC1)OCO3 [Compound 27, 3-Fluoro-5,6-dihydro-6-(3-morpholinopropyl)-8,9-methylenedioxy-5,11-dioxo-11H-indeno[1,2-c]isoquinoline Trifluoroacetate]

- Top1 suppression activity (recombinant Top1 [1]; high drug concentration (100 μM), band density at several cleavage sites decreases): suppress Top1-mediated DNA cleavage
- Top1 Cleavage (recombinant Top1 [1]): +++ (+++, between 75 and 95% activity)
SMILES: O=C1c2cc3c(cc2-c2c1c1ccc(F)cc1c(=O)n2CCCn1ccnc1)OCO3 [Compound 25, 3-Fluoro-6-(3-(1H-imidazol-1-yl)propyl)-8,9-methylenedioxy-5,11-dioxo-11H-indeno[1,2-c]isoquinoline]
- GI50 [2]: ≤ 0.011 µM

- Top1 Cleavage (recombinant Top1 [1]): + (+, between 20 and 50% activity)
SMILES: O=C1c2cc3c(cc2-c2c1c1ccc(Cl)cc1c(=O)n2C[C@H](O)[C@H](O)[C@H](O)CO)OCO3 [Compound 24, (2′S,3′S,4′R)-3-Chloro-5,6-dihydro-6-(2′,3′,4′,5′-tetrahydroxypentyl)-8,9-methylenedioxy-5,11-dioxo-11H-indeno[1,2-c]isoquinoline]

- Top1 Cleavage (recombinant Top1 [1]): ++ (++, between 50 and 75% activity)
SMILES: O=C1c2cc3c(cc2-c2c1c1cc(Cl)c(Cl)cc1c(=O)n2C[C@H](O)CO)OCO3 [Compound 45, (S)-2,3-Dichloro-6-(2,3-dihydroxypropyl)-8,9-methylenedioxy-5,11-dioxo-11H-indeno[1,2-c]isoquinoline]

- Top1 Cleavage (recombinant Top1 [1]): + (+, between 20 and 50% activity)
SMILES: O=C(O)C(F)(F)F.O=C1c2cc3c(cc2-c2c1c1ccc(Cl)cc1c(=O)n2CCCN1CCOCC1)OCO3 [Compound 28, 3-Chloro-5,6-dihydro-6-(3-morpholinopropyl)-8,9-methylenedioxy-5,11-dioxo-11H-indeno[1,2-c]isoquinoline Trifluoroacetate]
